{
  "source": "ChEMBL document CHEMBL4699436",
  "about": "“Scaffold diversity for enhanced activity of glycosylated inhibitors of fungal adhesion” (RSC Med Chem, 2020)",
  "key": {"Candida albicans [1]": {"system": "Candida albicans", "experiment": "Anti-adherence activity against Candida albicans serotype B assessed as displacement of adhered yeast cells on BECs at 13.8 mM incubated for 90 mins after preincubation of yeast cells with BECs by crystal violet staning based microscopic method relative to PBS control after second filtration", "format": "functional, organism-based", "summary_of_the_method": "(§1)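 C. albicans MEN (serotype B, corneal clinical isolate) was grown overnight to stationary phase in YEPD at 30 °C and 200 rpm, washed, and resuspended in PBS at 1 × 10^8 cells per mL. Buccal epithelial cells were scraped from healthy volunteers, washed, and held at 5 × 10^5 per mL. Yeast and BECs (50:1) were co-incubated first. The BECs with adherent yeast were collected on a 30 μm polycarbonate membrane, then re-incubated with compound for 90 min. Yeast on 200 BECs were counted after crystal violet staining. Control 1 was PBS. Control 2 was the PBS-treated count after the second filtration, to account for physical detachment. Three independent occasions; mean ± SEM.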"}, "[2]": {"experiment": "Toxicity against Candid albicans serotype B assessed as reduction in fungal growth at 0.0133 to 3.4 mM", "conditions": "candida albicans, 3400 µM; dose 0.0133-3.4 mM"}, "Candida albicans [3]": {"system": "Candida albicans", "experiment": "Anti-adherence activity against Candida albicans serotype B assessed as displacement of adhered yeast cells on BECs at 13.8 mM incubated for 90 mins after preincubation of yeast cells with BECs by crystal violet staning based microscopic method relative to PBS control", "format": "functional, organism-based", "summary_of_the_method": "as §1"}, "Candida albicans [4]": {"system": "Candida albicans", "experiment": "Anti-adherence activity against Candida albicans serotype B assessed as fungal adhesion to human BECs at 13.8 mM co- incubated for 90 mins with yeast cells and BECs by crystal violet staning based microscopic method relative to control", "format": "functional", "conditions": "1.5 h", "summary_of_the_method": "(§2)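 Yeast (C. albicans MEN, stationary phase, washed, 1 × 10^8 per mL in PBS) were co-incubated with volunteer BECs at 50:1, with compound present, in 2 mL at 30 °C and 200 rpm for 90 min. Unattached yeast were removed on a 30 μm membrane with two PBS washes. Cells were heat-fixed and stained with crystal violet, and adherent yeast on 200 BECs were counted microscopically. PBS control. Three independent occasions; mean ± SEM.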"}, "Candida albicans [5]": {"system": "Candida albicans", "experiment": "(§3) Anti-adherence activity against Candida albicans serotype B assessed as reduction in fungal adhesion to human BECs at 13.8 mM preincubated with yeast cells for 90 mins followed by twice washout with PBS followed by BECs addition by crystal violet staning based microscopic method relative to control", "format": "functional", "conditions": "1.5 h", "summary_of_the_method": "(§4)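 Pre-treatment (exclusion) format. Stationary-phase C. albicans MEN in PBS were incubated with compound for 90 min, washed twice with PBS, and resuspended in 1 mL PBS. They were then mixed 50:1 with volunteer BECs for 90 min at 30 °C and 200 rpm. After 30 μm membrane filtration and crystal violet staining, yeast attached to 200 BECs were counted. PBS control. Three independent occasions; mean ± SEM.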"}, "Candida albicans [6]": {"system": "Candida albicans", "experiment": "Anti-adherence activity against Candida albicans serotype B assessed as reduction in yeast adhesion to human BECs at 13.8 mM preincubated for 90 mins with BECs followed by twice washout with PBS followed by yeast cells addition by crystal violet staning based microscopic method relative to control", "format": "functional", "conditions": "1.5 h", "summary_of_the_method": "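Reverse exclusion format. Buccal epithelial cells were pre-treated with compound at 13.8 mM before exposure to the yeast (C. albicans MEN, stationary phase, in PBS). Adherence was measured by membrane filtration, crystal violet staining, and microscopic counting of yeast on 200 BECs. Three independent occasions; mean ± SEM.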"}, "Candida albicans [7]": {"system": "Candida albicans", "experiment": "Anti-adherence activity against Candida albicans serotype B assessed as displacement of adhered yeast cells on human BECs at 138 uM incubated for 90 mins after preincubation of yeast cells with BECs by crystal violet staning based microscopic method relative to PBS control", "format": "functional, organism-based", "summary_of_the_method": "as §1"}, "Candida albicans [8]": {"system": "Candida albicans", "experiment": "as §3, with “0.138 to 1.38” for “13.8”", "format": "functional", "conditions": "dose mM 0.138-1.38, 1.5 h", "summary_of_the_method": "as §4"}, "Candida albicans [9]": {"system": "Candida albicans", "experiment": "Anti-adherence activity against Candida albicans serotype B assessed as fungal adhesion to human BECs at 138 uM co-incubated for 90 mins with yeast cells and BECs by crystal violet staning based microscopic method relative to control", "format": "functional", "conditions": "1.5 h", "summary_of_the_method": "as §2"}, "Candida albicans [10]": {"system": "Candida albicans", "experiment": "Anti-adherence activity against Candida albicans serotype B assessed as fungal adhesion to human BECs at 1.38 mM co-incubated for 90 mins with yeast cells and BECs by crystal violet staning based microscopic method relative to control", "format": "functional", "conditions": "1.5 h", "summary_of_the_method": "as §2"}, "Candida albicans [11]": {"system": "Candida albicans", "experiment": "Anti-adherence activity against Candida albicans serotype B assessed as displacement of adhered yeast cells on BECs at 138 uM incubated for 90 mins after preincubation of yeast cells with BECs by crystal violet staning based microscopic method relative to PBS control after second filtration", "format": "functional, organism-based", "summary_of_the_method": "as §1"}},
  "data": [
    {"molecule": "O=C(NCc1cn([C@@H]2O[C@H](CO)[C@H](O)[C@H](O)[C@H]2O)nn1)[C@@H]1[C@H](C(=O)NCc2cn([C@@H]3O[C@H](CO)[C@H](O)[C@H](O)[C@H]3O)nn2)[C@@H]2C=C[C@H]1C2", "values": [
      {"measurement": "inhibition", "setting": "Candida albicans [1]", "result": 34, "unit": "%"},
      {"measurement": "Activity", "setting": "[2]", "result": "Non-Toxic"},
      {"measurement": "inhibition", "setting": "Candida albicans [3]", "result": 45, "unit": "%"},
      {"measurement": "Fungal adhesion relative to control", "setting": "Candida albicans [4]", "result": 61, "unit": "%"},
      {"measurement": "inhibition at 13800 µM", "setting": "Candida albicans [5]", "result": 65, "unit": "%"}
    ]},
    {"molecule": "O=c1c(NCc2cn(CCO[C@@H]3O[C@H](CO)[C@H](O)[C@H](O)[C@H]3O)nn2)c(NCc2cn(CCO[C@@H]3O[C@H](CO)[C@H](O)[C@H](O)[C@H]3O)nn2)c1=O", "values": [
      {"measurement": "inhibition", "setting": "Candida albicans [1]", "result": 21, "unit": "%"},
      {"measurement": "Activity", "setting": "[2]", "result": "Non-Toxic"},
      {"measurement": "inhibition", "setting": "Candida albicans [3]", "result": 35, "unit": "%"},
      {"measurement": "Fungal adhesion relative to control", "setting": "Candida albicans [4]", "result": 69, "unit": "%"},
      {"measurement": "inhibition at 13800 µM", "setting": "Candida albicans [5]", "result": 33, "unit": "%"},
      {"measurement": "inhibition at 13800 µM", "setting": "Candida albicans [6]", "result": 19, "unit": "%"}
    ]},
    {"molecule": "O=C1[C@@H]2[C@H](C(=O)N1Cc1cn([C@@H]3O[C@H](CO)[C@H](O)[C@H](O)[C@H]3O)nn1)[C@@H]1C=C[C@H]2C1", "values": [
      {"measurement": "inhibition", "setting": "Candida albicans [1]", "result": 7, "unit": "%"},
      {"measurement": "inhibition", "setting": "Candida albicans [3]", "result": 23, "unit": "%"},
      {"measurement": "Fungal adhesion relative to control", "setting": "Candida albicans [4]", "result": 83, "unit": "%"},
      {"measurement": "inhibition at 13800 µM", "setting": "Candida albicans [5]", "result": 43, "unit": "%"}
    ]},
    {"molecule": "O=c1c(NCc2cn([C@@H]3O[C@H](CO)[C@H](O[C@@H]4O[C@H](CO)[C@H](O)[C@H](O)[C@H]4O)[C@H](O)[C@H]3O)nn2)c(NCc2cn([C@@H]3O[C@H](CO)[C@H](O[C@@H]4O[C@H](CO)[C@H](O)[C@H](O)[C@H]4O)[C@H](O)[C@H]3O)nn2)c1=O", "values": [
      {"measurement": "inhibition", "setting": "Candida albicans [1]", "result": 25, "unit": "%"},
      {"measurement": "inhibition", "setting": "Candida albicans [3]", "result": 39, "unit": "%"},
      {"measurement": "Fungal adhesion relative to control", "setting": "Candida albicans [4]", "result": 64, "unit": "%"},
      {"measurement": "inhibition at 13800 µM", "setting": "Candida albicans [5]", "result": 34, "unit": "%"},
      {"measurement": "inhibition at 13800 µM", "setting": "Candida albicans [6]", "result": 15, "unit": "%"}
    ]},
    {"molecule": "O=c1c(NCc2cn([C@@H]3O[C@H](CO)[C@H](O)[C@H](O)[C@H]3O)nn2)c(NCc2cn([C@@H]3O[C@H](CO)[C@H](O)[C@H](O)[C@H]3O)nn2)c1=O", "values": [
      {"measurement": "Activity", "setting": "[2]", "result": "Non-Toxic"},
      {"measurement": "Fungal adhesion relative to control", "setting": "Candida albicans [4]", "result": 83, "unit": "%"},
      {"measurement": "inhibition at 13800 µM", "setting": "Candida albicans [5]", "result": 27, "unit": "%"},
      {"measurement": "inhibition at 13800 µM", "setting": "Candida albicans [6]", "result": 12, "unit": "%"}
    ]},
    {"molecule": "O=C(NCc1cn([C@@H]2O[C@H](CO)[C@H](O)[C@H](O)[C@H]2O)nn1)c1ccc(C(=O)NCc2cn([C@@H]3O[C@H](CO)[C@H](O)[C@H](O)[C@H]3O)nn2)cc1", "values": [
      {"measurement": "Activity", "setting": "[2]", "result": "Non-Toxic"},
      {"measurement": "inhibition", "setting": "Candida albicans [7]", "result": 63, "unit": "%"},
      {"measurement": "inhibition (INH)", "setting": "Candida albicans [8]", "result": "<=61%"},
      {"measurement": "Activity", "setting": "Candida albicans [9]", "result": 56, "unit": "%"},
      {"measurement": "Activity", "setting": "Candida albicans [10]", "result": 74, "unit": "%"},
      {"measurement": "inhibition", "setting": "Candida albicans [11]", "result": 48, "unit": "%"},
      {"measurement": "Fungal adhesion relative to control", "setting": "Candida albicans [4]", "result": 38, "unit": "%"},
      {"measurement": "inhibition at 13800 µM", "setting": "Candida albicans [5]", "result": 33.5, "unit": "%"}
    ]},
    {"molecule": "CCC(=O)Nc1cc(C(=O)NCc2cn([C@@H]3O[C@H](CO)[C@H](O)[C@H](O)[C@H]3O)nn2)cc(C(=O)NCc2cn([C@@H]3O[C@H](CO)[C@H](O)[C@H](O)[C@H]3O)nn2)c1", "values": [
      {"measurement": "inhibition", "setting": "Candida albicans [1]", "result": 31, "unit": "%"},
      {"measurement": "Activity", "setting": "[2]", "result": "Non-Toxic"},
      {"measurement": "inhibition", "setting": "Candida albicans [7]", "result": 56, "unit": "%"},
      {"measurement": "Activity", "setting": "Candida albicans [9]", "result": 65, "unit": "%"},
      {"measurement": "inhibition", "setting": "Candida albicans [3]", "result": 42, "unit": "%"},
      {"measurement": "Activity", "setting": "Candida albicans [10]", "result": 74, "unit": "%"},
      {"measurement": "inhibition", "setting": "Candida albicans [11]", "result": 36, "unit": "%"},
      {"measurement": "Fungal adhesion relative to control", "setting": "Candida albicans [4]", "result": 59, "unit": "%"},
      {"measurement": "inhibition at 13800 µM", "setting": "Candida albicans [5]", "result": 42, "unit": "%"},
      {"measurement": "inhibition at 13800 µM", "setting": "Candida albicans [6]", "result": 22, "unit": "%"}
    ]},
    {"molecule": "O=C(NCc1cn([C@@H]2O[C@H](CO)[C@H](O)[C@H](O)[C@H]2O)nn1)[C@H]1[C@H](C(=O)NCc2cn([C@@H]3O[C@H](CO)[C@H](O)[C@H](O)[C@H]3O)nn2)[C@H]2C=C[C@@H]1C2", "values": [
      {"measurement": "inhibition", "setting": "Candida albicans [1]", "result": 7, "unit": "%"},
      {"measurement": "inhibition", "setting": "Candida albicans [3]", "result": 23, "unit": "%"},
      {"measurement": "Fungal adhesion relative to control", "setting": "Candida albicans [4]", "result": 62, "unit": "%"},
      {"measurement": "inhibition at 13800 µM", "setting": "Candida albicans [5]", "result": 46, "unit": "%"}
    ]}
  ]
}
